Assay results published in ChEMBL document CHEMBL3739379, “Anti-Candida activity and cytotoxicity of a large library of new N-substituted-1,3-thiazolidin-4-one derivatives” (Eur J Med Chem, 2016).
In brackets after ≈: the same amount, converted by molar mass.

Test system: Staphylococcus aureus
Test: Antibacterial activity against Staphylococcus aureus after 18 to 22 hrs by broth microdilution method
Assay type: functional
Conditions: not given
How it was run: (§1)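 Broth microdilution per NCCLS in Mueller-Hinton II broth; isolates subcultured for purity. Compounds dissolved in DMSO, serial dilutions 256 to 0.5 µg/mL; inoculum 10^5/mL. Controls: organism without compound, medium only. Incubation 18 to 22 h at 35 °C. MIC is the lowest concentration giving complete growth inhibition, read by unaided eye.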

| Compound | MIC [µg/mL] |
| --- | --- |
| O=C1CS/C(=N\N=C\c2ccco2)N1Cc1cccc2ccccc12 | > 256 |
| C/C(=N\N=C1/SCC(=O)N1Cc1ccc([N+](=O)[O-])cc1)c1cccs1 | > 256 |
| CC(C)=N/N=C1\SCC(=O)N1Cc1ccc([N+](=O)[O-])cc1 | > 256 |

Next, values leading:

| MIC [µg/mL] | Compound |
| --- | --- |
| > 256 | CC/C(C)=N/N=C1\SCC(=O)N1Cc1ccc([N+](=O)[O-])cc1 |
| > 256 | C=CCC/C(C)=N/N=C1\SCC(=O)N1Cc1cccc2ccccc12 |

Test system: Candida tropicalis
Test: Antifungal activity against Candida tropicalis clinical isolate after 24 hrs by sabouraud dextrose broth based microdilution method
Assay type: functional
Conditions: not given
How it was run: (§2)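 Clinical isolates identified by conventional methods and subcultured for purity. Broth microdilution per NCCLS in Sabouraud dextrose broth; compounds dissolved in DMSO and serially diluted; inoculum 10^3/mL. Controls: fungi without compound, medium only. Incubated 24 h at 37 °C. MIC is the lowest concentration with complete growth inhibition by unaided eye. Values are geometric means over isolates per species.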

| Compound | MIC [µg/mL] |
| --- | --- |
| O=C1CS/C(=N\N=C\c2ccco2)N1Cc1cccc2ccccc12 | 8 (≈ 22.9 µM) |
| C/C(=N\N=C1/SCC(=O)N1Cc1ccc([N+](=O)[O-])cc1)c1cccs1 | 4 (≈ 10.7 µM) |
| CC(C)=N/N=C1\SCC(=O)N1Cc1ccc([N+](=O)[O-])cc1 | 2 (≈ 6.53 µM) |

The remaining lines, values ahead:

| MIC [µg/mL] | Compound |
| --- | --- |
| 128 (≈ 400 µM) | CC/C(C)=N/N=C1\SCC(=O)N1Cc1ccc([N+](=O)[O-])cc1 |
| 8 (≈ 22.8 µM) | C=CCC/C(C)=N/N=C1\SCC(=O)N1Cc1cccc2ccccc12 |

Test system: Nakaseomyces glabratus
Test: Antifungal activity against Candida glabrata clinical isolate after 24 hrs by sabouraud dextrose broth based microdilution method
Assay type: functional
Conditions: not given
How it was run: as §2

| Compound | MIC [µg/mL] |
| --- | --- |
| O=C1CS/C(=N\N=C\c2ccco2)N1Cc1cccc2ccccc12 | 8 (≈ 22.9 µM) |
| C/C(=N\N=C1/SCC(=O)N1Cc1ccc([N+](=O)[O-])cc1)c1cccs1 | 2 (≈ 5.34 µM) |
| CC(C)=N/N=C1\SCC(=O)N1Cc1ccc([N+](=O)[O-])cc1 | 4 (≈ 13.1 µM) |

Continued, values first:

| MIC [µg/mL] | Compound |
| --- | --- |
| 2 (≈ 6.24 µM) | CC/C(C)=N/N=C1\SCC(=O)N1Cc1ccc([N+](=O)[O-])cc1 |
| 2 (≈ 5.69 µM) | C=CCC/C(C)=N/N=C1\SCC(=O)N1Cc1cccc2ccccc12 |

Test system: Enterobacter sp.
Test: Antibacterial activity against Enterobacter sp. after 18 to 22 hrs by broth microdilution method
Assay type: functional
Conditions: not given
How it was run: as §1

| Compound | MIC [µg/mL] |
| --- | --- |
| O=C1CS/C(=N\N=C\c2ccco2)N1Cc1cccc2ccccc12 | > 256 |
| C/C(=N\N=C1/SCC(=O)N1Cc1ccc([N+](=O)[O-])cc1)c1cccs1 | > 256 |
| CC(C)=N/N=C1\SCC(=O)N1Cc1ccc([N+](=O)[O-])cc1 | > 256 |

Other lines, results leading:

| MIC [µg/mL] | Compound |
| --- | --- |
| > 256 | CC/C(C)=N/N=C1\SCC(=O)N1Cc1ccc([N+](=O)[O-])cc1 |
| > 256 | C=CCC/C(C)=N/N=C1\SCC(=O)N1Cc1cccc2ccccc12 |

Test system: [Candida] sake
Test: Antifungal activity against Candida sake clinical isolate after 24 hrs by sabouraud dextrose broth based microdilution method
Assay type: functional
Conditions: Fermentozyma sake
How it was run: as §2

| Compound | MIC [µg/mL] |
| --- | --- |
| O=C1CS/C(=N\N=C\c2ccco2)N1Cc1cccc2ccccc12 | 2 (≈ 5.72 µM) |
| C/C(=N\N=C1/SCC(=O)N1Cc1ccc([N+](=O)[O-])cc1)c1cccs1 | 8 (≈ 21.4 µM) |
| CC(C)=N/N=C1\SCC(=O)N1Cc1ccc([N+](=O)[O-])cc1 | 2 (≈ 6.53 µM) |

Further lines, results first:

| MIC [µg/mL] | Compound |
| --- | --- |
| 8 (≈ 25 µM) | CC/C(C)=N/N=C1\SCC(=O)N1Cc1ccc([N+](=O)[O-])cc1 |
| 2 (≈ 5.69 µM) | C=CCC/C(C)=N/N=C1\SCC(=O)N1Cc1cccc2ccccc12 |

Test system: Candida albicans
Test: Antifungal activity against Candida albicans clinical isolate after 24 hrs by sabouraud dextrose broth based microdilution method
Assay type: functional
Conditions: not given
How it was run: as §2

| Compound | MIC [µg/mL] |
| --- | --- |
| O=C1CS/C(=N\N=C\c2ccco2)N1Cc1cccc2ccccc12 | 16 (≈ 45.8 µM) |
| C/C(=N\N=C1/SCC(=O)N1Cc1ccc([N+](=O)[O-])cc1)c1cccs1 | 8 (≈ 21.4 µM) |
| CC(C)=N/N=C1\SCC(=O)N1Cc1ccc([N+](=O)[O-])cc1 | 4 (≈ 13.1 µM) |

Continued, values first:

| MIC [µg/mL] | Compound |
| --- | --- |
| 2 (≈ 6.24 µM) | CC/C(C)=N/N=C1\SCC(=O)N1Cc1ccc([N+](=O)[O-])cc1 |
| 2 (≈ 5.69 µM) | C=CCC/C(C)=N/N=C1\SCC(=O)N1Cc1cccc2ccccc12 |

Test system: Staphylococcus warneri
Test: Antibacterial activity against Staphylococcus warneri after 18 to 22 hrs by broth microdilution method
Assay type: functional
Conditions: not given
How it was run: as §1

| Compound | MIC [µg/mL] |
| --- | --- |
| O=C1CS/C(=N\N=C\c2ccco2)N1Cc1cccc2ccccc12 | > 256 |
| C/C(=N\N=C1/SCC(=O)N1Cc1ccc([N+](=O)[O-])cc1)c1cccs1 | > 256 |
| CC(C)=N/N=C1\SCC(=O)N1Cc1ccc([N+](=O)[O-])cc1 | > 256 |

Continued, values first:

| MIC [µg/mL] | Compound |
| --- | --- |
| > 256 | CC/C(C)=N/N=C1\SCC(=O)N1Cc1ccc([N+](=O)[O-])cc1 |
| > 256 | C=CCC/C(C)=N/N=C1\SCC(=O)N1Cc1cccc2ccccc12 |

Test system: Pichia kudriavzevii
Test: Antifungal activity against Candida krusei clinical isolate after 24 hrs by sabouraud dextrose broth based microdilution method
Assay type: functional
Conditions: not given
How it was run: as §2

| Compound | MIC [µg/mL] |
| --- | --- |
| O=C1CS/C(=N\N=C\c2ccco2)N1Cc1cccc2ccccc12 | 16 (≈ 45.8 µM) |
| C/C(=N\N=C1/SCC(=O)N1Cc1ccc([N+](=O)[O-])cc1)c1cccs1 | 2 (≈ 5.34 µM) |
| CC(C)=N/N=C1\SCC(=O)N1Cc1ccc([N+](=O)[O-])cc1 | 2 (≈ 6.53 µM) |

Second part, the compound after the results:

| MIC [µg/mL] | Compound |
| --- | --- |
| 2 (≈ 6.24 µM) | CC/C(C)=N/N=C1\SCC(=O)N1Cc1ccc([N+](=O)[O-])cc1 |
| 2 (≈ 5.69 µM) | C=CCC/C(C)=N/N=C1\SCC(=O)N1Cc1cccc2ccccc12 |

Test system: Enterococcus faecalis
Test: Antibacterial activity against […] faecalis after 18 to 22 hrs by broth microdilution method
Assay type: functional
Conditions: not given
How it was run: as §1

| Compound | MIC [µg/mL] |
| --- | --- |
| O=C1CS/C(=N\N=C\c2ccco2)N1Cc1cccc2ccccc12 | > 256 |
| C/C(=N\N=C1/SCC(=O)N1Cc1ccc([N+](=O)[O-])cc1)c1cccs1 | > 256 |
| CC(C)=N/N=C1\SCC(=O)N1Cc1ccc([N+](=O)[O-])cc1 | > 256 |

Results, then the compound that gave them:

| MIC [µg/mL] | Compound |
| --- | --- |
| > 256 | CC/C(C)=N/N=C1\SCC(=O)N1Cc1ccc([N+](=O)[O-])cc1 |
| > 256 | C=CCC/C(C)=N/N=C1\SCC(=O)N1Cc1cccc2ccccc12 |

Test system: Klebsiella oxytoca
Test: Antibacterial activity against Klebsiella oxytoca after 18 to 22 hrs by broth microdilution method
Assay type: functional
Conditions: not given
How it was run: as §1

| Compound | MIC [µg/mL] |
| --- | --- |
| O=C1CS/C(=N\N=C\c2ccco2)N1Cc1cccc2ccccc12 | > 256 |
| C/C(=N\N=C1/SCC(=O)N1Cc1ccc([N+](=O)[O-])cc1)c1cccs1 | > 256 |
| CC(C)=N/N=C1\SCC(=O)N1Cc1ccc([N+](=O)[O-])cc1 | > 256 |

Further lines, results first:

| MIC [µg/mL] | Compound |
| --- | --- |
| > 256 | CC/C(C)=N/N=C1\SCC(=O)N1Cc1ccc([N+](=O)[O-])cc1 |
| > 256 | C=CCC/C(C)=N/N=C1\SCC(=O)N1Cc1cccc2ccccc12 |

Test system: Staphylococcus haemolyticus
Test: Antibacterial activity against Staphylococcus haemolyticus after 18 to 22 hrs by broth microdilution method
Assay type: functional
Conditions: not given
How it was run: as §1

| Compound | MIC [µg/mL] |
| --- | --- |
| O=C1CS/C(=N\N=C\c2ccco2)N1Cc1cccc2ccccc12 | > 256 |
| C/C(=N\N=C1/SCC(=O)N1Cc1ccc([N+](=O)[O-])cc1)c1cccs1 | > 256 |
| CC/C(C)=N/N=C1\SCC(=O)N1Cc1ccc([N+](=O)[O-])cc1 | > 256 |
| C=CCC/C(C)=N/N=C1\SCC(=O)N1Cc1cccc2ccccc12 | > 256 |
| CC(C)=N/N=C1\SCC(=O)N1Cc1ccc([N+](=O)[O-])cc1 | > 256 |

Test system: Candida parapsilosis
Test: Antifungal activity against Candida parapsilosis clinical isolate after 24 hrs by sabouraud dextrose broth based microdilution method
Assay type: functional
Conditions: Lodderomyces parapsilosis
How it was run: as §2

| Compound | MIC [µg/mL] |
| --- | --- |
| O=C1CS/C(=N\N=C\c2ccco2)N1Cc1cccc2ccccc12 | 16 (≈ 45.8 µM) |
| C/C(=N\N=C1/SCC(=O)N1Cc1ccc([N+](=O)[O-])cc1)c1cccs1 | 2 (≈ 5.34 µM) |
| CC(C)=N/N=C1\SCC(=O)N1Cc1ccc([N+](=O)[O-])cc1 | 2 (≈ 6.53 µM) |

Other lines, results leading:

| MIC [µg/mL] | Compound |
| --- | --- |
| 2 (≈ 6.24 µM) | CC/C(C)=N/N=C1\SCC(=O)N1Cc1ccc([N+](=O)[O-])cc1 |
| 2 (≈ 5.69 µM) | C=CCC/C(C)=N/N=C1\SCC(=O)N1Cc1cccc2ccccc12 |

Test system: Escherichia coli
Test: Antibacterial activity against Escherichia coli at after 18 to 22 hrs by broth microdilution method
Assay type: functional
Conditions: not given
How it was run: as §1

| Compound | MIC [µg/mL] |
| --- | --- |
| O=C1CS/C(=N\N=C\c2ccco2)N1Cc1cccc2ccccc12 | > 256 |
| C/C(=N\N=C1/SCC(=O)N1Cc1ccc([N+](=O)[O-])cc1)c1cccs1 | > 256 |
| CC(C)=N/N=C1\SCC(=O)N1Cc1ccc([N+](=O)[O-])cc1 | > 256 |

Next, values leading:

| MIC [µg/mL] | Compound |
| --- | --- |
| > 256 | CC/C(C)=N/N=C1\SCC(=O)N1Cc1ccc([N+](=O)[O-])cc1 |
| > 256 | C=CCC/C(C)=N/N=C1\SCC(=O)N1Cc1cccc2ccccc12 |

Test system: Proteus mirabilis
Test: Antibacterial activity against Proteus mirabilis after 18 to 22 hrs by broth microdilution method
Assay type: functional
Conditions: not given
How it was run: as §1

| Compound | MIC [µg/mL] |
| --- | --- |
| O=C1CS/C(=N\N=C\c2ccco2)N1Cc1cccc2ccccc12 | > 256 |
| C/C(=N\N=C1/SCC(=O)N1Cc1ccc([N+](=O)[O-])cc1)c1cccs1 | > 256 |
| CC(C)=N/N=C1\SCC(=O)N1Cc1ccc([N+](=O)[O-])cc1 | > 256 |

More lines, now with the values ahead:

| MIC [µg/mL] | Compound |
| --- | --- |
| > 256 | CC/C(C)=N/N=C1\SCC(=O)N1Cc1ccc([N+](=O)[O-])cc1 |
| > 256 | C=CCC/C(C)=N/N=C1\SCC(=O)N1Cc1cccc2ccccc12 |
